The results in this text go back to ChEMBL document CHEMBL1122008, “Lipophilic 5'-(alkyl phosphate) esters of 1-beta-D-arabinofuranosylcytosine and its N4-acyl and 2,2'-anhydro-3'-O-acyl derivatives as potential prodrugs” (1982).

Common to all, as to type: functional
Assay [1] concerns L1210. The experiment in a line: Growth inhibition of cultured L1210 mouse leukemia cells was determined. The settings on record: read-out: ID50 (the source's name). The method in brief: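 L1210 mouse leukemia cells in suspension in Eagle's MEM with 15% whole (non-dialyzed, non-heat-inactivated) fetal calf serum, antibiotics and 0.05 mM 2-mercaptoethanol, 37 °C, 5% CO2. Drugs in pH 7.4 phosphate buffer or Me2SO, generally 10^-7 to 10^-3 M. Coulter cell counts at 48 h; ID50 relative to untreated controls from dose–response curves, triplicate.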

The test system of assay [2] is B16. In words: Growth inhibition of B16 mouse melanoma cells in culture was determined. The conditions noted are these: read-out: ID50 (the source's name). Summed up:
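B16 mouse melanoma monolayers in McCoy's 5A with 10% whole fetal calf serum, streptomycin and penicillin, 37 °C, 5% CO2. Drugs were dissolved in 0.05 M pH 7.4 potassium phosphate buffer or Me2SO and dosed at regularly spaced concentrations, generally 10^-7 to 10^-3 M. Cells were counted after 48 h; ID50 versus untreated controls was read from dose–response curves, triplicate.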

Assay [3] has as its system Mus musculus. The experiment in a line: Antitumor activity against L1210 leukemia in mice (Percent increase in life span.) at the dose of 260 mg/kg. The method in brief:
(§1)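 Male B6D2F1J mice, groups of 5–9, inoculated ip with 10^5 L1210 cells on day 0. Dosing starts day 1 on a qd×5 or q4d(2,6) schedule. Vehicles are sterile water, pH 7.4 0.05 M potassium phosphate buffer, or 0.4% Tween 80/0.5% CMC/0.9% benzyl alcohol/0.9% saline. %ILS = (T/C − 1)×100 from median survival. Weights taken days 1 and 7.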

In assay [4] the test system is Mus musculus. In words: Antitumor activity against L1210 leukemia in mice (Average weight per mouse on day 1.) at the dose of 130 mg/kg. The method in brief: (§2)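 Male B6D2F1J mice (5–9 per group) received 10^5 L1210 cells i.p. on day 0 and drug from day 1, given qd×5 or q4d(2,6). Vehicles were sterile water, 0.05 M potassium phosphate pH 7.4, or 0.4% Tween 80/0.5% CMC/0.9% benzyl alcohol/0.9% saline. Read-out is average body weight per mouse (g) on day 1.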

The subject of assay [5] is Mus musculus. The experiment in a line: Antitumor activity against L1210 leukemia in mice (Average weight per mouse on day 1.) at the dose of 260 mg/kg. Summed up: as §2
For assay [6], the system named is Mus musculus. In words: Antitumor activity against L1210 leukemia in mice (Average weight per mouse on day 1.) at the dose of 390 mg/kg. The method in brief: as §2
Assay [7] relates to Mus musculus. In words: Antitumor activity against L1210 leukemia in mice (Percent increase in life span.) at the dose of 130 mg/kg. The method in brief: as §1
For assay [8], the system named is Mus musculus. The experiment in a line: Antitumor activity against L1210 leukemia in mice (Percent increase in life span.) at the dose of 390 mg/kg. Summed up: as §1
Assay [9] concerns Mus musculus. In words: Antitumor activity against L1210 leukemia in mice (Average 7-day weight change (%)) at the dose of 130 mg/kg. The method in brief: (§3)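 Male B6D2F1J mice, groups of five to nine, inoculated ip with 10^5 L1210 cells on day 0. Drug treatment started day 1 on qd×5 or q4d(2,6) schedule. Vehicles: ara-C in sterile water; the n-butyl phosphate ester in 0.05 M pH 7.4 potassium phosphate buffer; others as suspensions in 0.4% Tween 80/0.5% low-density CMC/0.9% benzyl alcohol/0.9% saline. Mice weighed days 1 and 7; 7-day weight change given as g/mouse and %.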

Assay [10] has as its system Mus musculus. In words: Antitumor activity against L1210 leukemia in mice (Average 7-day weight change (%)) at the dose of 260 mg/kg. The method in brief:
as §3

Assay [11] deals with Mus musculus. The experiment in a line: Antitumor activity against L1210 leukemia in mice (Average 7-day weight change (%)) at the dose of 390 mg/kg. The method in brief: as §3
The subject of assay [12] is Mus musculus. In words: Antitumor activity against L1210 leukemia in mice (Average 7-day weight change) at the dose of 260 mg/kg. Summed up:
as §3

In assay [13] the test system is Mus musculus. In words: Antitumor activity against L1210 leukemia in mice (Average 7-day weight change) at the dose of 130 mg/kg. Summed up:
as §3

The test system of assay [14] is Mus musculus. The experiment in a line: Antitumor activity against L1210 leukemia in mice (Average 7-day weight change) at the dose of 390 mg/kg. The method in brief: as §3
The test system of assay [15] is Mus musculus. In words: Antitumor activity against L1210 leukemia in mice (Percent increase in life span.) at the dose of 230 mg/kg. The method in brief:
as §1

Assay [16] deals with Mus musculus. The experiment in a line: Antitumor activity against L1210 leukemia in mice (Average weight per mouse on day 1.) at the dose of 115 mg/kg. The method in brief: as §2
Assay [17] concerns Mus musculus. In words: Antitumor activity against L1210 leukemia in mice (Average weight per mouse on day 1.) at the dose of 230 mg/kg. The method in brief: as §2
For assay [18], the system named is Mus musculus. The experiment in a line: Antitumor activity against L1210 leukemia in mice (Average weight per mouse on day 1.) at the dose of 460 mg/kg. Summed up: as §2
Assay [19] deals with Mus musculus. In words: Antitumor activity against L1210 leukemia in mice (Percent increase in life span.) at the dose of 115 mg/kg. Summed up: as §1
Assay [20] deals with Mus musculus. The experiment in a line: Antitumor activity against L1210 leukemia in mice (Percent increase in life span.) at the dose of 460 mg/kg (mice surviving 20 or more days). The method in brief:
as §1

The subject of assay [21] is Mus musculus. The experiment in a line: Antitumor activity against L1210 leukemia in mice (Average 7-day weight change (%)) at the dose of 230 mg/kg. The method in brief:
as §3

The subject of assay [22] is Mus musculus. In words: Antitumor activity against L1210 leukemia in mice (Average 7-day weight change (%)) at the dose of 460 mg/kg. Summed up:
as §3

The subject of assay [23] is Mus musculus. In words: Antitumor activity against L1210 leukemia in mice (Average 7-day weight change) at the dose of 115 mg/kg. The method in brief:
as §3

Assay [24] relates to Mus musculus. The experiment in a line: Antitumor activity against L1210 leukemia in mice (Average 7-day weight change) at the dose of 460 mg/kg. The method in brief: as §3
Assay [25] has as its system Mus musculus. In words: Antitumor activity against L1210 leukemia in mice (Average 7-day weight change (%)) at the dose of 115 mg/kg. The method in brief: as §3
The subject of assay [26] is Mus musculus. The experiment in a line: Antitumor activity against L1210 leukemia in mice (Average 7-day weight change) at the dose of 230 mg/kg. The method in brief:
as §3

Assay [27] has as its system Mus musculus. In words: Antitumor activity against L1210 leukemia in mice (Percent increase in life span.) at the dose of 267 mg/kg (mice surviving 20 or more days). Summed up:
as §1

The test system of assay [28] is Mus musculus. The experiment in a line: Antitumor activity against L1210 leukemia in mice (Average weight per mouse on day 1.) at the dose of 113 mg/kg. Summed up: as §2
Assay [29] relates to Mus musculus. In words: Antitumor activity against L1210 leukemia in mice (Average weight per mouse on day 1.) at the dose of 200 mg/kg. The method in brief: as §2
Assay [30] deals with Mus musculus. The experiment in a line: Antitumor activity against L1210 leukemia in mice (Average weight per mouse on day 1.) at the dose of 267 mg/kg. The method in brief: as §2
Assay [31] deals with Mus musculus. In words: Antitumor activity against L1210 leukemia in mice (Percent increase in life span.) at the dose of 113 mg/kg. The method in brief:
as §1

Assay [32] has as its system Mus musculus. The experiment in a line: Antitumor activity against L1210 leukemia in mice (Average 7-day weight change (%)) at the dose of 200 mg/kg. The method in brief: as §3
The test system of assay [33] is Mus musculus. The experiment in a line: Antitumor activity against L1210 leukemia in mice (Average 7-day weight change (%)) at the dose of 267 mg/kg. The method in brief:
as §3

The test system of assay [34] is Mus musculus. In words: Antitumor activity against L1210 leukemia in mice (Average 7-day weight change) at the dose of 200 mg/kg. The method in brief: as §3
Assay [35] has as its system Mus musculus. In words: Antitumor activity against L1210 leukemia in mice (Average 7-day weight change) at the dose of 267 mg/kg. Summed up:
as §3

The subject of assay [36] is Mus musculus. In words: Antitumor activity against L1210 leukemia in mice (Average 7-day weight change) at the dose of 113 mg/kg. Summed up: as §3
The test system of assay [37] is Mus musculus. In words: Antitumor activity against L1210 leukemia in mice (Average 7-day weight change (%)) at the dose of 113 mg/kg. The conditions noted are these: dose 133 mg/kg; in the assay text read “133 mg/kg” for “113 mg/kg”. The method in brief: as §3
For assay [38], the system named is Mus musculus. In words: Antitumor activity against L1210 leukemia in mice (Percent increase in life span.) at the dose of 200 mg/kg (mice surviving 20 or more days). The method in brief:
as §1

`CCCCCCCCOP(=O)(O)OC[C@H]1O[C@@H](n2ccc(N)nc2=O)[C@@H](O)[C@@H]1O`: the IC50 in assay [1] came out at 11 µM; in assay [2], 360 µM.

`CCCCCCCCCCCCCCCCOP(=O)(O)OC[C@H]1O[C@@H](n2ccc(N)nc2=O)[C@@H](O)[C@@H]1O`: the IC50 in assay [1] amounted to 11 µM.

As to `CCCCCCOP(=O)(O)OC[C@H]1O[C@@H](n2ccc(N)nc2=O)[C@@H](O)[C@@H]1O`, the IC50 in [1] was determined as 7.8 µM.

For `CCOP(=O)(O)OC[C@H]1O[C@@H](n2ccc(N)nc2=O)[C@@H](O)[C@@H]1O`, the IC50 amounted to 4 µM in assay [1] and 70 µM in assay [2].

Take `Nc1ccn([C@@H]2O[C@H](COP(=O)(O)OCC(O)CO)[C@@H](O)[C@@H]2O)c(=O)n1` (stereo partly drawn): the figures for the IC50 in assay [1] and in assay [2] were 0.65 µM and 26 µM, respectively.

Take `Nc1ccn([C@@H]2O[C@H](COP(=O)(O)OCC(O)COCc3ccccc3)[C@@H](O)[C@@H]2O)c(=O)n1` (stereo partly drawn): the IC50 in assay [1] was 1 µM; in [2] it was 25 µM.

Usually ILS stands for how much longer treated animals lived than controls. Low readings indicate little gain in survival, high ones much gain in survival. As to `CCCCCCCCCCCCCCCC(=O)O[C@H]1[C@@H]2Oc3nc(=N)ccn3[C@@H]2O[C@@H]1COP(=O)(O)OCCCC`, the increase in lifespan (ILS) at 260 mg/kg in [3] worked out at 62%. For the same compound, the values for the Average weight in assay [4], in [5] and in [6] were 23 g mouse-1, 22.8 g mouse-1 and 24.5 g mouse-1, respectively. The ILS at 130 mg/kg in assay [7] was 62%. Further, the increase in life span (ILS) at 390 mg/kg in assay [8] was determined as 74%. Besides, the Weight change in assay [9] is listed as 4%; in assay [10] it was 4%; in assay [11], -7%; in assay [12] it was 0.9 g mouse-1; in [13], 0.9 g mouse-1; in [14] it was -1.6 g mouse-1.

Compound `CCCCCCCCCCCCCCCC(=O)O[C@H]1[C@@H]2Oc3nc(=N)ccn3[C@@H]2O[C@@H]1COP(=O)(O)OCCCCCC` yielded an increase in life span (ILS) at 230 mg/kg in [15] of 37%. In addition, the Average weight amounted to 20.6 g mouse-1 in assay [16], 22.2 g mouse-1 in assay [17] and 19.8 g mouse-1 in [18]. Besides, in [19], the increase in life span (ILS) at 115 mg/kg was determined as 25%. The same compound returned an ILS at 460 mg/kg in assay [20] of 75%. The Weight change in assay [21] is given as 8%; in assay [22], 14%; in [23], 2 g mouse-1; in [24] it was 2.8 g mouse-1; in assay [25] it was 10%; in assay [26], 1.8 g mouse-1.

`CCCCCCCCCCCCCCCC(=O)O[C@H]1[C@@H]2Oc3nc(=N)ccn3[C@@H]2O[C@@H]1COP(=O)(O)OCCOCC` registered an increase in life span (ILS) at 267 mg/kg in assay [27] of 150%. Also, the Average weight came to 24 g mouse-1 in assay [28], 24.4 g mouse-1 in assay [29] and 24 g mouse-1 in assay [30]. Further, in [31], the ILS at 113 mg/kg was found to be 112%. In addition, the Weight change in assay [32] was -16%; in assay [33], -16%; in assay [34], -4 g mouse-1; in assay [35], -3.6 g mouse-1; in assay [36], -2.6 g mouse-1; in assay [37] it was -11%. In [38], the ILS at 200 mg/kg turned out to be 137%.

On to `Nc1ccn([C@@H]2O[C@H](COP(=O)(O)O)[C@@H](O)[C@H]2O)c(=O)n1`, for which the results for the IC50 in assay [1] and in assay [2] were 0.35 µM and 1.5 µM, respectively.
